Laboratory results as given in ChEMBL document CHEMBL2176894, “Cyanobacterial peptides as a prototype for the design of potent β-secretase inhibitors and the development of selective chemical probes for other aspartic proteases” (J Med Chem, 2012).
The source made the active and inactive calls. The calls are words filed in the database; no cut-off is given here. Starred links: 1 amine or outer side, 2 acyl side, 3 side chain; linkers in the order of their positions; H or OH if unused. Non-standard residues stand in square brackets, D forms with d. Residues, ends and D or L forms follow the SMILES beside them. *: point of attachment. Ahppa(3S,4S) = O=C(C[C@H](O)[C@H](Cc1ccccc1)N[*:1])[*:2]; dNMeF = CN[C@H](Cc1ccccc1)C(=O)O; NMeQ = CN[C@@H](CCC(N)=O)C(=O)O; Cbz = O=C(OCc1ccccc1)*

Experiments:
[1] = biological target: T1, Gamma-secretase (Homo sapiens) (UniProt Q96BI3+Q9NZ42+Q8WW43+P49768+Q92542+P49810); test: Inhibition of gamma secretase expressed in human H4 cells assessed as reduction in CTF levels at 10 uM incubated for 16 hrs by immunoblot; assay type: cell-based
[2] = biological target: T1, Gamma-secretase (Homo sapiens); test: Inhibition of gamma secretase expressed in human H4 cells expressing BRI-C99 fusion protein assessed as C99 fragment accumulation fragment at 100 nM incubated for 16 hrs in by immunoblot; assay type: cell-based
In short: (§1)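 H4 cells overexpressing Bri-C99 (400000/well) were kept in Opti-MEM with 1% serum and treated 16 h with test compound (10 μM), LY411575 (100 nM) or BACE1 inhibitor IV (1 μM). Cells were lysed in TBS/1% Triton X-100 and run on a 12% bis-tris gel. Blots were probed with CT-20 antibody for furin-generated C99 and read on an infrared imager.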

[3] = biological target: T1, Gamma-secretase (Homo sapiens); test: Inhibition of gamma secretase expressed in human H4 cells assessed as reduction in C83 levels at 10 uM incubated for 16 hrs by immunoblot; assay type: cell-based
[4] = biological target: T2, Cathepsin E (Homo sapiens, UniProt P14091); test: Inhibition of cathepsin E by fluorescence assay
T2 sequence (P14091 whole entry): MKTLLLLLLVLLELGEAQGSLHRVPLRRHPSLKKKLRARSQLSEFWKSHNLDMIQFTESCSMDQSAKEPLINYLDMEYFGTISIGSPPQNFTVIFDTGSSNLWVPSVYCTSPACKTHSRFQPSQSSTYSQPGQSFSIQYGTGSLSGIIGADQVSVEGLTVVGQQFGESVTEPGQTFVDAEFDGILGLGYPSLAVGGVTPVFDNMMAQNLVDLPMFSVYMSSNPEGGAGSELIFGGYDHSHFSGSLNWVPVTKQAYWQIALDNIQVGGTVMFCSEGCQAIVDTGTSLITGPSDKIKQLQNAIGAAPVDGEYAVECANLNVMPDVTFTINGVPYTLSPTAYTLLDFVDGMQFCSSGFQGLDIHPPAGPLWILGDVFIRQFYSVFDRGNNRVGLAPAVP

[5] = biological target: Cathepsin D (Homo sapiens, UniProt P07339); test: Inhibition of cathepsin D by fluorescence assay
Sequence of Cathepsin D (P07339 65-162 limits assumed): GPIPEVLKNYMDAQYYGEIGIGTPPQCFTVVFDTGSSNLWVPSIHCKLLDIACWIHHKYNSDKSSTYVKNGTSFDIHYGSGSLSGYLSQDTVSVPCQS
Sequence of Cathepsin D (P07339 169-412 limits assumed): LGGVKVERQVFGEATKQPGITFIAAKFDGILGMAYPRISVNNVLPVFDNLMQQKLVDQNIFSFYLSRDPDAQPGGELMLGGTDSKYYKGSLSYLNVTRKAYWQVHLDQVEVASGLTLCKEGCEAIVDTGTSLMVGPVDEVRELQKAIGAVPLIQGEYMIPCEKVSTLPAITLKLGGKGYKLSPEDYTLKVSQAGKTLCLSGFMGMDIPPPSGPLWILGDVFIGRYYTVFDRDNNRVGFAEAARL

[6] = biological target: T1, Gamma-secretase (Homo sapiens); test: Inhibition of gamma secretase expressed in human H4 cells expressing BRI-C99 fusion protein assessed as C99 fragment accumulation fragment at 10 uM incubated for 16 hrs in by immunoblot; assay type: cell-based; in short: as §1
[7] = biological target: T3, Beta-secretase 1 (Homo sapiens, UniProt P56817); settings: H4, at 10 µM
T3 sequence (P56817 whole entry): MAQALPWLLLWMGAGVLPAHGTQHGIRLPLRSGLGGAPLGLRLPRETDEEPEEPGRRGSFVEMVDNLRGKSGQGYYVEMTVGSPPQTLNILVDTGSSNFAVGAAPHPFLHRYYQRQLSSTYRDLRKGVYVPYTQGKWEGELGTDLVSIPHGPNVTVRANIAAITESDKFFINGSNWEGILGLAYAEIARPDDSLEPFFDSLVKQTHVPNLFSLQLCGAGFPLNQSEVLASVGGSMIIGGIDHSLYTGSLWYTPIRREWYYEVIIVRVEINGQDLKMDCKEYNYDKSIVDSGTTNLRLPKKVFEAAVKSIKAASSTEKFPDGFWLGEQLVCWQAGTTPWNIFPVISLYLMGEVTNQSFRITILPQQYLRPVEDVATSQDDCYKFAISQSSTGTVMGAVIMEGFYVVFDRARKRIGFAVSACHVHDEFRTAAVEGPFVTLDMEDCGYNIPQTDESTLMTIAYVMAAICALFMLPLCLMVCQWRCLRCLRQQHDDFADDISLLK

[8] = biological target: T3, Beta-secretase 1; test: Inhibition of BACE1 by fluorescence assay
[9] = test system: Brain; test: Drug concentration in CF1 mouse brain at 30 mg/kg, ip measured 3 hrs post dose by HPLC-MS method relative to compound plasma concentration; assay type: ADME, organism-based; set-up: dose 30 mg/kg, route intraperitoneal
In short: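 CF-1 mice, 8 weeks old, 25−35 g, given 30 mg/kg i.p. in 5% DMSO/15% Solutol HS 15/10% EtOH/65% water; killed 3 h post-dose. Cerebellum and cortex homogenized in acetonitrile (1:10 w:v) containing internal standard, then re-extracted. Plasma was taken by cardiac puncture into K-EDTA. Levels were measured by HPLC-MS (MRM, negative ionization) and interpolated from a calibration curve.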

Structure (SMILES): C[C@H](NC(=O)[C@@H](O)c1cc(F)cc(F)c1)C(=O)N[C@@H]1C(=O)N(C)c2ccccc2-c2ccccc21
- inhibition [1]: Active
- inhibition [2]: Active
- inhibition [3]: Active

Structure (SMILES): COC(=O)[C@@H]1CCCN1C(=O)[C@@H](Cc1ccccc1)N(C)C(=O)[C@H](C)NC(=O)[C@H](CC(C)C)NC(=O)C[C@H](O)[C@H](Cc1ccccc1)NC(=O)[C@H](CCC(N)=O)N(C)C(=O)[C@@H](NC(=O)[C@H](C)O)C(C)C
- IC50 [4]: 66 nM

Structure (SMILES): COC(=O)[C@@H]1CCCN1C(=O)[C@@H](Cc1ccccc1)N(C)C(=O)[C@H](C)NC(=O)[C@H](CC(C)C)NC(=O)C[C@H](O)[C@H](Cc1ccccc1)NC(=O)[C@H](CCC(N)=O)NC(C)=O
- IC50 [4]: 77.5 nM
- IC50 [5]: 7.81 nM
- inhibition [6]: inactive

Structure (SMILES): CC(C)C[C@H](NC(=O)C[C@H](O)[C@H](Cc1ccccc1)NC(=O)[C@H](CCC(N)=O)N(C)C(=O)[C@@H](NC(=O)[C@H](C)O)C(C)C)C(=O)N[C@@H](C)C(=O)N(C)[C@H](Cc1ccccc1)C(=O)NCc1ccccc1
- IC50 [4]: 30.4 nM
- inhibition [7]: Active
- IC50 [5]: 20.9 nM
- IC50 [8]: 124 nM

Structure (SMILES): CC(C)C[C@@H](C=O)NC(=O)[C@H](CC(C)C)NC(=O)[C@@H](NC(=O)OCc1ccccc1)C(C)C (Cbz-Val-Leu-Leu-aldehyde)
- inhibition [7]: Active

Structure (SMILES): COc1cccc(CNC[C@@H](O)[C@H](Cc2ccccc2)NC(=O)c2cc(C(=O)N[C@H](C)c3ccccc3)cc(N(C)S(C)(=O)=O)c2)c1
- Drug uptake [9]: 10%

Structure (SMILES): COC(=O)[C@@H]1CCCN1C(=O)[C@@H](Cc1ccccc1)N(C)C(=O)[C@H](C)NC(=O)[C@H](CC(C)C)NC(=O)C[C@H](O)[C@H](Cc1ccccc1)NC(C)=O
- IC50 [4]: 4950 nM
- IC50 [5]: 71.7 nM

Structure (SMILES): COC(=O)[C@@H]1CCCN1C(=O)[C@@H](Cc1ccccc1)N(C)C(=O)[C@@H](C)NC(=O)[C@H](CC(C)C)NC(=O)C[C@H](O)[C@H](Cc1ccccc1)NC(=O)[C@H](CCC(N)=O)N(C)C(=O)[C@@H](NC(=O)[C@H](C)O)C(C)C
- IC50 [4]: 1450 nM

Structure (SMILES): COC(=O)[C@@H]1CCCN1C(=O)[C@@H](Cc1ccccc1)N(C)C(=O)[C@H](C)NC(=O)[C@H](CC(C)C)NC(=O)C[C@H](O)[C@H](Cc1ccccc1)NC(=O)[C@H](CCC(N)=O)N(C)C(=O)[C@@H](NC(=O)OCc1ccccc1)C(C)C (Cbz-V[NMeQ][Ahppa(3S,4S)]LA[dNMeF]P-OMe)
- IC50 [4]: 0.724 nM
- IC50 [5]: 0.0783 nM
- inhibition [6]: inactive
